Test [1] in a line: Reversal of multidrug resistance assessed as effect on calcein accumulation in MDR-human 2780 AD cells at 2.5 ug/ml relative to control. The class given is functional. The procedure, abridged: (§1)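 Multidrug-resistant human ovarian cancer 2780AD cells were loaded with calcein AM in the presence of test compound at 0.25, 2.5 or 25 μg/mL. Intracellular calcein, formed by enzymatic hydrolysis, was measured by fluorescence and expressed relative to a no-compound control. Values are means of triplicate determinations.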

Test [2] can be described thus: Reversal of multidrug resistance assessed as effect on calcein accumulation in MDR-human 2780 AD cells at 2.5 ug/ml relative to verapamil. The class given is functional. The procedure, abridged: (§2)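 Multidrug-resistant 2780AD ovarian cancer cells were incubated with calcein AM plus test compound at 0.25, 2.5 or 25 μg/mL. Cellular calcein accumulation was read by fluorescence and expressed as a percentage of the verapamil response. Values are based on triplicate determinations.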

The test system of test [3] is A549. The experiment in a line: Viability of human A549 cells by MTT assay after 24 hrs. The class given is cell-based. As to conditions: A549, 24 h. The method, boiled down: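 A549 cells were exposed to serial compound dilutions for 24 h, and viability was measured by MTT. Viability % was taken as background-corrected absorbance relative to control. IC50 was derived from this, using triplicate cultures.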

The nature of test [4]: Growth inhibition of human WI38 cells. The conditions noted are these: WI-38. The class given is cell-based. The procedure, abridged:
(§3)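 Growth inhibition assayed in normal human fibroblasts WI-38, their malignant transformant VA-13, and human liver tumour HepG2 cells; IC50 reported.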

The test system of a further test is WI-38 VA13. The experiment in a line: Growth inhibition of human VA13 cells. Format: functional, cell-based. The method, boiled down:
as §3

Test [5] in a line: Reversal of multidrug resistance assessed as effect on calcein accumulation in MDR-human 2780 AD cells at 25 ug/ml relative to control. The class given is functional. The method, boiled down:
as §1

In test [6] the test system is A549. Kind of test: Inhibition of induction of ICAM1 expression in human A549 cells in presence of TNFalpha after 1 hr. Format: functional, cell-based. The conditions noted are these: A549, 1 h. The procedure, abridged:
(§4)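 A549 cells (2 × 10⁴ cells/well) were pretreated with a range of compound concentrations for 1 h, then stimulated with IL-1α or TNF-α for 6 h. Surface ICAM-1 was detected with primary and secondary antibodies plus enzyme substrate, read as absorbance at 415 nm. Expression was taken as % of control after subtracting the unstimulated background. IC50 was derived from this, using triplicate cultures.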

Test [7] relates to A549. The experiment in a line: Inhibition of induction of ICAM1 expression in human A549 cells in presence of IL1-alpha after 1 hr. Format: functional, cell-based. As to conditions: A549, 1 h. The method, boiled down: as §4
Test [8] can be described thus: Reversal of multidrug resistance assessed as effect on calcein accumulation in MDR-human 2780 AD cells at 0.25 ug/ml relative to control. Format: functional. The method, boiled down:
as §1

Test [9] in a line: Reversal of multidrug resistance assessed as effect on calcein accumulation in MDR-human 2780 AD cells at 0.25 ug/ml relative to verapamil. The class given is functional. The method, boiled down: as §2
Test [10] is described as follows: Reversal of multidrug resistance assessed as effect on calcein accumulation in MDR-human 2780 AD cells at 25 ug/ml relative to verapamil. The class given is functional. The method, boiled down:
as §2

Another test deals with HepG2. Kind of test: Growth inhibition of human HepG2 cells. The class given is functional, cell-based. The method, boiled down: as §3

The IC50 is the concentration that inhibits the measured activity by half. In the case of `CO[C@@H]1C[C@H](O[C@H]2CC[C@@]3(C)[C@@H](CC[C@@H]4[C@@H]3CC[C@]3(C)[C@@H](C5=CC(=O)OC5)[C@@H](OC(C)=O)C[C@]43O)C2)O[C@H](C)[C@@H]1O`, the Activity is listed as 126% in test [1]; 128% in test [2]; 109% in test [5]; 105% in test [8]; 113% in [9]; 82% in test [10]. Besides, the IC50 in the test on A549 [3] was more than 100 µM; in [4] it was 23 µM; in the test with WI-38 VA13 it was 0.72 µM; with A549 [6], 16.9 µM; with A549 [7], 21.5 µM.
In the case of `CO[C@@H]1C[C@H](O[C@H]2CC[C@@]3(C)[C@H](CC[C@@]45O[C@@]46C[C@H]4O[C@@]4(C4=CC(=O)OC4)[C@@]6(C)CC[C@H]35)C2)O[C@H](C)[C@@H]1O`, the Activity in test [1] was 96%; in test [5], 97%; in test [8], 104%. The IC50 in the test with A549 [3] is more than 100 µM; in [4], 40.9 µM; in the test with A549 [6] it was 45.6 µM; with A549 [7] it was 62.1 µM; in the test on HepG2, 74.1 µM.
Regarding `CO[C@@H]1C[C@H](O[C@H]2CC[C@@]3(C)[C@H](CC[C@@H]4[C@@H]3CC[C@]3(C)[C@@H](C5=CC(=O)OC5)[C@@H](OC(C)=O)C[C@]43O)C2)O[C@H](C)[C@@H]1O`, the Activity in [1] is given as 77%; in [5] it was 75%; in [8], 67%. The IC50 in the test with A549 [3] was more than 316 µM; in [4] it was 0.09 µM; with WI-38 VA13, 0.17 µM; with A549 [6], 0.31 µM; with A549 [7], 0.51 µM; with HepG2 it was 1.5 µM.
As to `CO[C@@H]1C[C@H](O[C@H]2CC[C@@]3(C)[C@H](CC[C@@H]4[C@@H]3CC[C@]3(C)[C@@H](C5=CC(=O)OC5)CC[C@]43O)C2)O[C@H](C)[C@@H]1O`, the Activity is recorded as 89% in test [1], 96% in test [5] and 93% in test [8]. For the same compound, the IC50 in the test with A549 [3] was more than 316 µM; in test [4], 0.07 µM; in the test with WI-38 VA13, 0.18 µM; in the test on A549 [6], 0.48 µM; in the test with A549 [7], 0.2 µM; in the test on HepG2, 1.5 µM.
As to `CO[C@@H]1C[C@H](O[C@H]2CC[C@@]3(C)[C@H](CC[C@]4(O)[C@@H]3CC[C@]3(C)[C@@H](C5=CC(=O)OC5)CC[C@@]34O)C2)O[C@H](C)[C@@H]1O`, the Activity in [1] is 107%; in [5], 112%; in test [8], 112%. The IC50 in the test with A549 [3] is more than 100 µM; in test [4] it was 9.4 µM; in the test on WI-38 VA13, 1.6 µM; with A549 [6], 5.9 µM; with A549 [7], 6 µM; in the test with HepG2, 4.7 µM.
On to `CO[C@@H]1C[C@H](O[C@H]2CC[C@@]3(C)[C@H](CC[C@@]45O[C@@]46CC=C(C4=CC(=O)OC4)[C@@]6(C)CC[C@H]35)C2)O[C@H](C)[C@@H]1O`, for which the Activity in [1] is 89%; in test [5], 99%; in test [8], 88%. The IC50 in the test on A549 [3] is more than 316 µM; in the test on A549 [7], 133 µM.
As to `CO[C@H]1C[C@H](O[C@H]2CC[C@@]3(C)[C@H](CC[C@@H]4[C@@H]3CC[C@]3(C)[C@@H](C5=CC(=O)OC5)CC[C@]43O)C2)O[C@H](C)[C@@H]1O`, the Activity in [1] was 83%; in [5], 86%; in [8], 89%. In addition, the IC50 was more than 100 µM in the test on A549 [3]; less than 0.02 µM in test [4]; 0.8 µM in the test with WI-38 VA13; 0.16 µM with A549 [6]; 0.2 µM with A549 [7]; 0.14 µM in the test with HepG2.
Turning to `CC(=O)O[C@H]1C[C@]2(O)[C@@H]3CC[C@@H]4C[C@@H](O)CC[C@]4(C)[C@H]3CC[C@]2(C)[C@H]1C1=CC(=O)OC1`, the Activity in test [1] is 100%; in [5], 99%; in [8], 92%. Also, the IC50 with A549 [3] was more than 100 µM; in test [4] it was 1.7 µM; in the test on WI-38 VA13 it was 0.16 µM; in the test with A549 [6], 0.36 µM; with A549 [7] it was 0.52 µM; in the test with HepG2, 0.2 µM.
With `CO[C@@H]1C[C@H](O[C@H]2CC[C@@]3(C)[C@H](CC[C@@]45O[C@@]46CC[C@H](C4=CC(=O)OC4)[C@@]6(C)CC[C@H]35)C2)O[C@H](C)[C@@H]1O`, the figures for the Activity in test [1], in [5] and in test [8] were 102%, 112% and 92%, respectively. Further, the half-inhibitory concentration (IC50) in the test on A549 [3] is more than 316 µM; in test [4], 33.1 µM; in the test with WI-38 VA13, 13.4 µM; in the test with A549 [7], 13.9 µM; with HepG2, 76.4 µM.
Take `CO[C@H]1C[C@H](O[C@H]2CC[C@@]3(C)[C@H](CC[C@@]45O[C@@]46CC=C(C4=CC(=O)OC4)[C@@]6(C)CC[C@H]35)C2)O[C@H](C)[C@@H]1O`: the values for the Activity in test [1], in test [5] and in [8] were 100%, 102% and 99%, respectively. The IC50 is more than 100 µM in the test on A549 [3]; 16.3 µM in test [4]; 85.7 µM with WI-38 VA13; 55.4 µM in the test on A549 [6]; 69.3 µM in the test with A549 [7]; 81.4 µM with HepG2.
With `CO[C@H]1C[C@H](O[C@H]2CC[C@@]3(C)[C@H](CC[C@@H]4[C@@H]3CC[C@]3(C)[C@@H](C5=CC(=O)OC5)[C@@H](OC(C)=O)C[C@]43O)C2)O[C@H](C)[C@@H]1O`, the Activity in test [1] was 81%; in test [5], 91%; in test [8] it was 90%. Also, the IC50 with A549 [3] was more than 1000 µM; in [4] it was 0.08 µM; in the test on WI-38 VA13, 0.24 µM; in the test on A549 [7], 0.57 µM; with HepG2 it was 0.82 µM.
For the compound `C[C@]12CC[C@H](O)C[C@H]1CC[C@@H]1[C@@H]2CC[C@]2(C)[C@@H](C3=CC(=O)OC3)CC[C@]12O` [DIGITOXIGENIN], the values for the Activity in test [1], in [5] and in test [8] were 74%, 66% and 86%, respectively. The IC50 is more than 316 µM in the test on A549 [3]; 11.8 µM in test [4]; 1.9 µM in the test on WI-38 VA13; 0.62 µM in the test with A549 [7]; 18 µM in the test on HepG2.
Regarding `COc1cccc2c1C(=O)c1c(O)c3c(c(O)c1C2=O)C[C@@](O)(C(=O)CO)C[C@@H]3O[C@H]1C[C@H](N)[C@H](O)[C@H](C)O1` [DOXORUBICIN], the values for the IC50 (in test [4]; in the test on WI-38 VA13; with HepG2) were 0.7 µM, 0.4 µM and 1.3 µM, respectively.
Compound `CC(=O)O[C@H]1C(=O)[C@@]2(C)[C@H]([C@H](OC(=O)c3ccccc3)[C@]3(O)C[C@H](OC(=O)[C@H](O)[C@@H](NC(=O)c4ccccc4)c4ccccc4)C(C)=C1C3(C)C)[C@]1(OC(C)=O)CO[C@@H]1C[C@@H]2O` [PACLITAXEL] displayed an IC50 in test [4] of 0.04 µM.

The values are drawn from ChEMBL document CHEMBL1146214, “Bioactive cardenolides from the stems and twigs of Nerium oleander” (J Nat Prod, 2007).
